Laboratory results as given in ChEMBL document CHEMBL4024713, “Novel aryl piperazines for alleviation of 'andropause' associated prostatic disorders and depression” (Eur J Med Chem, 2017).
The source made the active and inactive calls. The rule behind the calls is not given here.

Assays:
Mus musculus [1] = test: Anti-depressant like activity in Swiss albino mouse assessed as reduction in immobility time at 60 mg/kg, po administered 60 mins prior to test measured for 5 mins by forced swim test relative to control; assay type: functional; set-up: scale not given: the % may be the effect or the level left
Method in brief: (§1)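 Male Swiss albino mice (20-25 g); compound 20 mg/kg, imipramine 60 mg/kg or fluoxetine 20 mg/kg given orally in 1% gum acacia (10 mL/kg). After 60 min: 15 min pre-swim in a water cylinder (10 cm depth, 25 ± 1 °C), then retest at 24 h. Immobility recorded for 5 min after 1 min acclimatization; N = 7-9, mean ± SEM, unpaired t-test.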

Mus musculus [2] = test: Anti-depressant like activity in Swiss albino mouse assessed as reduction in immobility time at 60 mg/kg, po measured for 5 mins by tail suspension test; assay type: functional, organism-based
Method in brief: (§2)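 Male Swiss albino mice dosed orally in 1% gum acacia; imipramine as standard. Each mouse suspended by the tail with tape to a horizontal bar 60 cm above the table. Immobility (no limb or body movement other than respiration) recorded for 5 min after 1 min acclimatization; N = 5.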

Rattus norvegicus [3] = test: Toxicity in citral-induced prostatic hyperplasia Sprague-Dawley rat model assessed as effect on epididymis weight at 10 mg/kg, po administered once daily coadministered with citral for 21 days measured 24 hrs last post dose; assay type: organism-based; conditions: in vivo
Rattus norvegicus [4] = test: Toxicity in citral-induced prostatic hyperplasia Sprague-Dawley rat model assessed as effect on testis weight at 10 mg/kg, po administered once daily coadministered with citral for 21 days measured 24 hrs last post dose; assay type: organism-based; conditions: in vivo
Rattus norvegicus [5] = test: Anti-androgenic activity in citral-induced prostatic hyperplasia Sprague-Dawley rat model assessed as prostate weight at 10 mg/kg, po administered once daily coadministered with citral for 21 days measured 24 hrs last post dose (reference value: 100%); assay type: functional
Method in brief: (§3)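 Adult male Sprague-Dawley rats (250-280 g, n = 5), citral 100 mg/kg orally once daily for 28 days. From day 8, compound or flutamide at 10 mg/kg orally once daily for the remaining 21 days. Prostate weight is expressed relative to the citral group (100%). Prostates fixed in 10% formalin; 5 μ sections stained with H&E, examined by light microscopy.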

[6] = target: T1, Androgen receptor (Homo sapiens) (UniProt P10275); test: Antagonist activity at AR (unknown origin) expressed in African green monkey COS7 cells at 7.5 uM after 24 hrs by dual luciferase reporter gene assay; assay type: cell-based
T1 sequence (whole entry): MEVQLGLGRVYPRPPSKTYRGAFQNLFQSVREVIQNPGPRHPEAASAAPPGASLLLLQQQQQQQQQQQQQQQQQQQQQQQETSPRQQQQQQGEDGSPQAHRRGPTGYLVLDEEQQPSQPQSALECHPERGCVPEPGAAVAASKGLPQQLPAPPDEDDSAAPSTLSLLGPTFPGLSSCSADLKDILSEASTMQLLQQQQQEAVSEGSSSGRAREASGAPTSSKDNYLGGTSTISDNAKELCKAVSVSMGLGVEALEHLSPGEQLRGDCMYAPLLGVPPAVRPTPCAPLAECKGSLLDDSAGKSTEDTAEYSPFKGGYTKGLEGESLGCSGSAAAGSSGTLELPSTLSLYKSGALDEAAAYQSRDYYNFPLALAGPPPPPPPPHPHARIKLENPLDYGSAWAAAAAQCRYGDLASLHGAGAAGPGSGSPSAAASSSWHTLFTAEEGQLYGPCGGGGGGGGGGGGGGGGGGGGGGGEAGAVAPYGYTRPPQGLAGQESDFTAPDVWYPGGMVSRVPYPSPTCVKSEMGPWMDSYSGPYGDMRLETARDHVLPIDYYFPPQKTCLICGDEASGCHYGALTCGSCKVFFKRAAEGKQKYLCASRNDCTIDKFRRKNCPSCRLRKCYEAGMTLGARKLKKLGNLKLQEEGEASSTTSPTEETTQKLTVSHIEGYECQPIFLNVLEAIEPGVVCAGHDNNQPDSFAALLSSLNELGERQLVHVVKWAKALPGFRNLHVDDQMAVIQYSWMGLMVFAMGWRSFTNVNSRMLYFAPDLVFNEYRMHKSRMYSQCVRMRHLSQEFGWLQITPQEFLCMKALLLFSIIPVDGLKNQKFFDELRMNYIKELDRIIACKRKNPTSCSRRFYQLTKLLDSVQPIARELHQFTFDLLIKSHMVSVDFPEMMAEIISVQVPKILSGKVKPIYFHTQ
Method in brief: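 Cos7 cells (AR-negative) transiently transfected for 8 h with pARE-E1B-LUC reporter plus pCR3.1.AR expression vector. Then in complete medium, treated with compound at 7.5 μM for 24 h; bicalutamide 3 μM as positive control. Luciferase normalized to pRL-SV40 internal control, expressed as RLU relative to control = 100%.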

LNCaP = test: Cytotoxicity against human LNCAP cells after 24 hrs by MTT assay; assay type: functional, cell-based
Mus musculus [7] = test: Anti-depressant like activity in Swiss albino mouse assessed as reduction in immobility time at 20 mg/kg, po administered 60 mins prior to test measured for 5 mins by forced swim test relative to control; assay type: functional; set-up: scale not given: the % may be the effect or the level left; method in brief: as §1
Rattus norvegicus [8] = test: Toxicity in citral-induced prostatic hyperplasia Sprague-Dawley rat model assessed as effect on seminal vesicle weight at 10 mg/kg, po administered once daily coadministered with citral for 21 days measured 24 hrs last post dose; assay type: organism-based; conditions: in vivo
Rattus norvegicus [9] = test: Anti-androgenic activity in citral-induced prostatic hyperplasia Sprague-Dawley rat model assessed increase in distinction between stromal and acinar compartments at 10 mg/kg, po administered once daily coadministered with citral for 21 days measured 24 hrs last post dose by hematoxyline and eosin stainig based light microscopic analysis; assay type: functional, organism-based; method in brief: as §3
DU-145 = test: Cytotoxicity against human DU145 cells after 24 hrs by MTT assay; assay type: functional, cell-based; conditions: DU-145, 24 h
PC-3 = test: Cytotoxicity against human PC3 cells after 24 hrs by MTT assay; assay type: functional, cell-based; conditions: PC-3, 24 h
[10] = target: T2, Alpha-1A adrenergic receptor (Homo sapiens) (UniProt P35348); test: Antagonist activity at recombinant human alpha1a adrenergic receptor expressed in human Chem1 cell membrane assessed as reduction in ephinephrine-induced calcium mobilization at 1 uM by fluoforte dye based fluorescence assay relative to ephinephrine; assay type: functional
T2 sequence (whole entry): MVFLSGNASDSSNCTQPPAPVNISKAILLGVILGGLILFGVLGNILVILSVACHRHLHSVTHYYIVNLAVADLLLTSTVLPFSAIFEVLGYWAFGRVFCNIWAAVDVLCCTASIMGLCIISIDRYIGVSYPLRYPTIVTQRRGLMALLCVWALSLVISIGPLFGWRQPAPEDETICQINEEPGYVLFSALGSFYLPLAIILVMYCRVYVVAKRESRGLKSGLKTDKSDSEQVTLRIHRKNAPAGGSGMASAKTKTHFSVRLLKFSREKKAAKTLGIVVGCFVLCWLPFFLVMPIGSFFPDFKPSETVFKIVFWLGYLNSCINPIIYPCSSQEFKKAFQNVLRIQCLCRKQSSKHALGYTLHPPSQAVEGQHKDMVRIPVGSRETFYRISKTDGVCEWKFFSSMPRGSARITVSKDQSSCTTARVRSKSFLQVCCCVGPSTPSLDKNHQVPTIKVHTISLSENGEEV
Method in brief: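 α1A-adrenergic receptor-expressing Chem-1 cells, 4 x 10^4/well overnight, loaded with FluoForte calcium dye 45 min at 37 °C then 15 min at room temperature. Compounds at 1 μM; epinephrine 20 μM added at 10 s; tamsulosin 100 nM and 1 μM as reference. Fluorescence (ex 490/em 525 nm) read for 180 s as RFU.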

Mus musculus [11] = test: Toxicity in Swiss albino mouse assessed as effect on locomotor activity at 20 mg/kg, po measured at 5 mins interval for 90 mins by open field test; assay type: organism-based; conditions: in vivo
Method in brief: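 Male Swiss albino mice in an activity chamber, infrared beam-break counting over 24 intervals of 5 min (120 min). Oral dosing after the 6th interval; six animals per group.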

Mus musculus [12] = test: Toxicity in Swiss albino mouse assessed as latency time to fall at 20 mg/kg, po measured at 1 hr interval for 4 hrs by rotarod test; assay type: organism-based; conditions: in vivo
Method in brief: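 Mice trained on the rotarod (5 to 10 rpm), 2 min trials, 3 per day for two days. On day 3, tested before oral dosing and at 1, 2, 3 and 4 h after, recording latency to fall.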

Mus musculus [13] = test: Anti-depressant like activity in Swiss albino mouse assessed as reduction in immobility time at 20 mg/kg, po measured for 5 mins by tail suspension test; assay type: functional, organism-based; method in brief: as §2

CN(C)CCCN1c2ccccc2CCc2ccccc21 [IMIPRAMINE]
Activity (Mus musculus [1]): 40.39% | Activity (Mus musculus [2]): Active

O=[N+]([O-])c1cc(C(F)(F)F)ccc1N1CCN(CCCN2CCN(c3ccc(C(F)(F)F)cc3[N+](=O)[O-])CC2)CC1
Activity (Rattus norvegicus [3]): Non-Toxic | Activity (Rattus norvegicus [4]): Non-Toxic | Activity (Rattus norvegicus [5]): 51.7% | Activity [6]: Active | EC50 (LNCaP): 12.2 µM | Activity (Mus musculus [7]): 25.71% | Activity (Rattus norvegicus [8]): Non-Toxic | Activity (Rattus norvegicus [9]): Active | EC50 (DU-145): 76.5 µM | EC50 (PC-3): > 80 µM

Fc1ccccc1N1CCN(CCCN2CCN(c3ccccc3F)CC2)CC1
Activity (Rattus norvegicus [3]): Non-Toxic | Activity (Rattus norvegicus [4]): Non-Toxic | Activity (Rattus norvegicus [5]): 37% | EC50 (LNCaP): 10.4 µM | Activity (Mus musculus [7]): 20.86% | Activity (Rattus norvegicus [8]): Non-Toxic | Activity (Rattus norvegicus [9]): Active | EC50 (DU-145): > 80 µM | EC50 (PC-3): > 80 µM

Fc1ccccc1N1CCN(CCN2CCN(c3ccccc3F)CC2)CC1
EC50 (LNCaP): 40 µM

Fc1ccc(N2CCN(CCCN3CCN(c4ccc(F)cc4)CC3)CC2)cc1
EC50 (LNCaP): 49.2 µM

O=[N+]([O-])c1ccc(N2CCN(CCN3CCN(c4ccc([N+](=O)[O-])cc4C(F)(F)F)CC3)CC2)c(C(F)(F)F)c1
EC50 (LNCaP): 72.2 µM

O=[N+]([O-])c1ccc(N2CCN(CCN3CCN(c4ccc([N+](=O)[O-])cc4)CC3)CC2)cc1
EC50 (LNCaP): 25.2 µM

CCOc1ccccc1OCCN[C@H](C)Cc1ccc(OC)c(S(N)(=O)=O)c1
fold change (FC) [10]: 1.6

COc1ccccc1N1CCN(CCN2CCN(c3ccc([N+](=O)[O-])cc3)CC2)CC1
EC50 (LNCaP): 46.5 µM

O=[N+]([O-])c1ccc(N2CCN(CCCN3CCN(c4ccc([N+](=O)[O-])cc4C(F)(F)F)CC3)CC2)c(C(F)(F)F)c1
EC50 (LNCaP): 55.5 µM

O=[N+]([O-])c1ccc(N2CCN(CCN3CCN(c4ccc(F)cc4)CC3)CC2)cc1
EC50 (LNCaP): 77.9 µM

COc1ccccc1N1CCN(CCN2CCN(c3ccc(F)cc3)CC2)CC1
EC50 (LNCaP): 78.7 µM

Fc1ccc(N2CCN(CCN3CCN(c4ccccc4F)CC3)CC2)cc1
EC50 (LNCaP): 68 µM

Fc1ccc(N2CCN(CCN3CCN(c4ccc(F)cc4)CC3)CC2)cc1
EC50 (LNCaP): 71.2 µM

O=[N+]([O-])c1ccc(N2CCN(CCCN3CCN(c4ccc([N+](=O)[O-])cc4)CC3)CC2)cc1
Activity (Rattus norvegicus [3]): Non-Toxic | Activity (Mus musculus [11]): Non-Toxic | Activity (Rattus norvegicus [4]): Non-Toxic | Activity (Rattus norvegicus [5]): 29% | EC50 (LNCaP): 11.8 µM | Activity (Mus musculus [7]): 69.74% | Activity (Rattus norvegicus [8]): Non-Toxic | Time (Mus musculus [12]): 120 s | Activity (Mus musculus [13]): Active | Activity (Rattus norvegicus [9]): Active | EC50 (DU-145): > 80 µM | EC50 (PC-3): > 80 µM

CNCCC(Oc1ccc(C(F)(F)F)cc1)c1ccccc1 (stereo not drawn) [FLUOXETINE]
Activity (Mus musculus [7]): 75.35%

CC(C)C(=O)Nc1ccc([N+](=O)[O-])c(C(F)(F)F)c1 [FLUTAMIDE]
Activity (Rattus norvegicus [5]): 58.8% | EC50 (LNCaP): 7 µM

c1ccc(N2CCN(CCN3CCN(c4ccccn4)CC3)CC2)nc1
Activity (Rattus norvegicus [3]): Non-Toxic | Activity (Rattus norvegicus [4]): Non-Toxic | Activity (Rattus norvegicus [5]): 44% | EC50 (LNCaP): 12.4 µM | Activity (Mus musculus [7]): 16.95% | Activity (Rattus norvegicus [8]): Non-Toxic | Activity (Rattus norvegicus [9]): Active | EC50 (DU-145): > 80 µM | EC50 (PC-3): > 80 µM

COc1ccccc1N1CCN(CCN2CCN(c3ccccc3OC)CC2)CC1
EC50 (LNCaP): 40 µM

O=[N+]([O-])c1cc(C(F)(F)F)ccc1N1CCN(CCN2CCN(c3ccc(C(F)(F)F)cc3[N+](=O)[O-])CC2)CC1
EC50 (LNCaP): 63.2 µM
